The text below walks through data of ChEMBL document CHEMBL3297668, “Synthesis of truncated analogues of preptin-(1–16), and investigation of their ability to stimulate osteoblast proliferation” (Bioorg Med Chem, 2014).

Active and inactive are the calls of the source. The calls are words filed in the database; no cut-off is given here. Where a SMILES comes first, the peptide text is derived from it.

One assay concerns Osteoblast. The experiment in a line: Stimulation of differentiation of rat osteoblasts assessed as increase in mineralized bone nodules at 10 '-10 to 10 '-9 M after 3 weeks using Von Kossa staining by bone nodule formation assay relative to control. The assay is classed as functional, cell-based. Summed up: (§1)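 Primary osteoblasts from 20-day fetal rat calvariae (sequential collagenase digests 3 and 4) plated at 5 × 10⁴ cells/well in αMEM/10% FBS plus ascorbate-2-phosphate. At confluence (~3 days), medium switched to MEM/15% FBS with 50 µg/mL L-ascorbic acid-2-phosphate and 10 mM β-glycerophosphate, plus peptide; medium and peptide renewed twice weekly. Dexamethasone positive control. At 21 days, fixed in 10% neutral buffered formalin, Von Kossa stained, mineralized area quantified by image analysis.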
In the case of `CC(=O)N[C@@H](Cc1ccccc1)C(=O)N1CCC[C@H]1C(=O)N[C@@H](CCCNC(=N)N)C(=O)N[C@@H](Cc1ccc(O)cc1)C(N)=O` (Ac-FPRY-NH2), the outcome was inactive.

For the next assay, the system named is Osteoblast. The experiment in a line: Stimulation of differentiation of rat osteoblasts assessed as increase in mineralized bone nodules at 10 '-9 M after 3 weeks using Von Kossa staining by bone nodule formation assay relative to control. Type of assay: functional, cell-based. A digest of the protocol: as §1
H-DVSTSQAV-OH: the result was Active.

The subject of the next assay is Osteoblast. The experiment in a line: Stimulation of proliferation of foetal rat osteoblasts at 10 '-10 to 10 '-8 M after 18 to 24 hrs by [3H]-thymidine incorporation assay relative to control. Type of assay: functional, cell-based. A digest of the protocol: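 Osteoblasts from 20-day fetal rat calvariae (collagenase digests 3 and 4) were expanded in FBS medium with ascorbate-2-phosphate, seeded at 2.5 × 10⁴ cells/well in 5% FBS/MEM for 24 h, then growth-arrested 24 h in 0.1% BSA/5 µg/mL ascorbate-2-phosphate. Peptide treatment 24 h, with [³H]-thymidine pulse over the final 6 h. Result expressed as treatment/vehicle ratio. 6 wells/group, 3–4 experiments, ANOVA with Dunnett's test.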
For `CC(=O)N[C@@H](CC(=O)O)C(=O)N[C@H](C(=O)N[C@@H](CO)C(=O)N[C@H](C(N)=O)[C@@H](C)O)C(C)C` (Ac-DVST-NH2), the result was inactive.

Take H-DVSTSQAVLPDDFPRY-NH2: the result was inactive.

Take H-SQAVLPDDFPRY-NH2: the result was inactive.

For the compound Ac-DVSTSQAV-OH, the outcome was inactive.

As to Ac-DVSTSQAV-NH2, the outcome was inactive.

With Ac-SQAVLPDDFPRY-NH2, the outcome was inactive.

In the case of `CC(=O)N[C@@H](CC(=O)O)C(=O)N[C@H](C(=O)N[C@@H](CO)C(=O)N[C@H](C(=O)O)[C@@H](C)O)C(C)C` (Ac-DVST-OH), the result was inactive.

In the case of Ac-DVSTSQAVLPDDFPRY-NH2, the result was Active.

For the compound H-SQAVLPDDFPRY-OH, the outcome was inactive.

For `N=C(N)NCCC[C@H](NC(=O)[C@@H]1CCCN1C(=O)[C@@H](N)Cc1ccccc1)C(=O)N[C@@H](Cc1ccc(O)cc1)C(=O)O` (H-FPRY-OH), the outcome was inactive.

As for `CC(C)[C@H](NC(=O)[C@@H](N)CC(=O)O)C(=O)N[C@@H](CO)C(=O)N[C@H](C(N)=O)[C@@H](C)O` (H-DVST-NH2), the outcome was inactive.

Take H-DVSTSQAVLPDD-NH2: the outcome was inactive.

For Ac-LPDDFPRY-NH2, the result was inactive.

Take Ac-SQAVLPDDFPRY-OH: the outcome was inactive.

Ac-LPDDFPRY-OH: the outcome was inactive.

In the case of `N=C(N)NCCC[C@H](NC(=O)[C@@H]1CCCN1C(=O)[C@@H](N)Cc1ccccc1)C(=O)N[C@@H](Cc1ccc(O)cc1)C(N)=O` (H-FPRY-NH2), the result was inactive.

Take Ac-DVSTSQAVLPDD-NH2: the result was inactive.

As to `CC(=O)N[C@@H](Cc1ccccc1)C(=O)N1CCC[C@H]1C(=O)N[C@@H](CCCNC(=N)N)C(=O)N[C@@H](Cc1ccc(O)cc1)C(N)=O` (Ac-FPRY-NH2), the outcome was Active.

`CC(C)[C@H](NC(=O)[C@@H](N)CC(=O)O)C(=O)N[C@@H](CO)C(=O)N[C@H](C(=O)O)[C@@H](C)O` (H-DVST-OH): the result was inactive.

With H-DVSTSQAVLPDD-OH, the outcome was inactive.

As to H-DVSTSQAV-OH, the outcome was Active.

Turning to H-LPDDFPRY-NH2, the outcome was inactive.

For the compound Ac-DVSTSQAVLPDDFPRY-OH, the result was inactive.

Regarding Ac-DVSTSQAVLPDD-OH, the outcome was inactive.

As for `CC(=O)N[C@@H](Cc1ccccc1)C(=O)N1CCC[C@H]1C(=O)N[C@@H](CCCNC(=N)N)C(=O)N[C@@H](Cc1ccc(O)cc1)C(=O)O` (Ac-FPRY-OH), the outcome was inactive.

For the compound H-LPDDFPRY-OH, the outcome was inactive.

For the compound H-DVSTSQAVLPDDFPRY-OH, the result was Active.
